Assay outcomes (PubChem)
Runt-SMMHC FRET = Runt domain-CBFb-SMMHC interaction inhibition. Q01196+Q13951. Cerulean-Runt/Venus-CBFb-SMMHC FRET ratio 530/480, 1 h. inhibition, % at 20 µM. 220,000 tested, 0.74% active. AID 1434;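 active = mean inhibition across duplicate retests at 20 µM reaching about 50%, limit read from the data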;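 note: 0% = DMSO wells and 100% = wells with excess untagged CBFb-SMMHC; inhibitors lower the FRET ratio by blocking Runt binding to CBFb-SMMHC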
Target sequence (Q01196 whole entry, looked up, the tested form may be a part): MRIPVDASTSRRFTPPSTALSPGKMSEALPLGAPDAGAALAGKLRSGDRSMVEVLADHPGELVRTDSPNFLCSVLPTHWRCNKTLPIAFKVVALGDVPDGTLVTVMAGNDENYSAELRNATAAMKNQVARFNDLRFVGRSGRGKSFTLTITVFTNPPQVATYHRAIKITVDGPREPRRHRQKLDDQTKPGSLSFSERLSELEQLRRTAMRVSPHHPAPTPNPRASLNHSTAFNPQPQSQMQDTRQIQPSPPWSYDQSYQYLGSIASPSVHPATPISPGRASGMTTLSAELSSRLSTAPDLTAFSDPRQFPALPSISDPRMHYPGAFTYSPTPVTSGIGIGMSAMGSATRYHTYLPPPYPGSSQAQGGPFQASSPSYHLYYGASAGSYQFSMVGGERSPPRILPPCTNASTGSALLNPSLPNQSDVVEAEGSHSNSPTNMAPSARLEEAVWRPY
Target sequence (Q13951 whole entry, looked up, the tested form may be a part): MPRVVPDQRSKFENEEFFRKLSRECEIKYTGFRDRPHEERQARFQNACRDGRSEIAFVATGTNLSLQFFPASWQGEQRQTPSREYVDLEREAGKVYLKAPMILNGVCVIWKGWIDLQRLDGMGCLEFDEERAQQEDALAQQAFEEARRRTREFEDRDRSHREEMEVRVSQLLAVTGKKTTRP
proKLK7 act = proKLK7 (human) activation, primary screen; P49862; purified proKLK7, EDANS-DABCYL substrate fluorescence; 100% is mature enzyme control, 0% vehicle; activation, % at 7 µM; 370,000 tested, 0.9% active; AID 652039;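 active = activation above the mean of all tested compounds plus 3 SD, computed per campaign excluding outliers beyond control limits, cut at about 13% in these data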
Runt-CBFb FRET = blocks binding of human RUNX1 Runt domain to CBFb; Q01196+Q13951; 220,000 tested, 0.46% active; inhibition, % at 20 µM; Cerulean-Runt/Venus-CBFb FRET ratio 530/480, 1 h;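 active = inhibition over about 50% at 20 µM in the single-dose screen, limit read from the data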;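 note: 0% = DMSO wells and 100% = excess unlabeled CBFb competitor control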
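Assay system: Cerulean-tagged RUNX1 Runt domain (FRET donor) fusion protein / Amount: 100 nM each of Venus-CBFb and Cerulean-Runt domain / Medium: Tris buffer pH 7.5 with salts and BSA / Also added: Venus-CBFb 100 nM / Schedule: 1 h complex formation plus 1 h compound treatment, room temperature / Signal: FRET fluorescence / Read-out: loss of energy transfer signal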
RanGTP-Impb inh = disruptors of Ran-importin-beta complex formation – biochemical, FRET, CFP-Ran, YFP-importin-beta, homogeneous, primary screen; cell-free CFP-Ran/YFP-importin-beta FRET ratio; inhibition, % (no concentration beside the values); 300,000 tested, 1.1% active; AID 2216;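 active = more than half of the replicate wells show a fall in the fluorescence ratio signal beyond about 16%, limit read from the data, passing the limit was not always enough; inconclusive = exactly half of the replicate wells pass the set limit; inactive = fewer than half of replicates pass the limit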;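 note: 0% = DMSO wells and 100% = Ran loaded with GDP instead of GTP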
MEX-5 binding = C. elegans MEX-5 TCR-2 RNA binding activity; Q9XUB2; activity score (negative = inhibition of binding), % at 10 µM; 300,000 tested, 0.38% active; MEX-5/FITC-TCR2 RNA binding, fluorescence polarization; hits give low values;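 active = inhibition past about -25% in most replicates, and total fluorescence under double the plate's negative control median, limit read from the data; inconclusive = replicates evenly split on the limit, or fluorescence at least double controls; inactive = too little inhibition in most replicates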;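 note: 0% = DMSO and -100% = 5 µM competing unlabeled TCR2 RNA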
KLK7 act conf = proKLK7 activation, confirmation; AID 686949; purified proKLK7, EDANS-DABCYL substrate fluorescence; scaled: vehicle 0, mature enzyme 100; shares compounds with proKLK7 act; activation, % at 7 µM; 3,200 tested, 68% active;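 active = activation, as change over the incubation, above the mean of all tested compounds plus 3 SD, cut at about 13% in these data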
EDANS interfere = optically interferes with EDANS-DABCYL signal, flagging KLK7 hits. shares compounds with proKLK7 act. EDANS-DABCYL substrate fluorescence interference, no enzyme, 4 h; solvent 0%, active enzyme control 100%. activation, % at 7 µM. 3,200 tested, 80% active. AID 686952;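 active = activation above the all-compound mean plus 3 SD, ignoring values outside control-based bounds, cut at about 4.8% in these data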;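 note: value is the 4 h activation minus the activation read at time zero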
K7 EDANS ctr = optically interferes with EDANS-DABCYL fluorescence, kallikrein-7 activator counter-screen | shares compounds with proKLK7 act | EDANS-DABCYL peptide fluorescence interference, no enzyme | EC50, µM | 250 tested, 20% active;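 active = compounds that raise the fluorescence signal in this interference counterscreen, with EC50 at or below 10 µM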;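 note: intact quenched peptide substrate alone read at 355 nm excitation and 520 nm emission; signal is fluorescence gain from T0 to T4 after four hours at room temperature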
Numbers without * were called inactive; ? = inconclusive; . = no result given. This is a sample that favours compounds with a hit; in the whole collection about 2.1% have one here.

SMILES	Runt-SMMHC FRET	proKLK7 act	Runt-CBFb FRET	RanGTP-Impb inh	MEX-5 binding	KLK7 act conf	EDANS interfere	others
COc1cc(SC)ccc1C(=O)NCC1CCCO1 (centres undefined)	-6	0	0	1	-1	.	.
CCOC(=O)c1cnn2c(C)cc(-c3ccc(F)cc3)nc12	2	26*	-3	4	0	-4	17*
COC(=O)c1cnc(NC(=O)C2(C)CCCN(C(C)=O)C2)s1 (centres undefined)	.	0	.	.	.	.	.
Cc1cc2ccccc2c(=O)[nH]1	1	0	-1	2	0	.	.
Cc1c(O)ccc2cc(S(=O)(=O)c3ccccc3)c(=O)oc12	.	45*	.	132*	-24	70*	73*
O=c1[nH]cnc2nc(-c3ccccc3)c(-c3ccccc3)nc12	0	29*	0	2	-1	29*	30*
C=CCNC(=O)CN(C(=O)Cc1ccc(Cl)nc1)c1cccc(Br)c1	.	0	.	.	.	.	.
COc1ccc([C@H]2C[C@H](O)[C@@H](n3cc(C4CC4)nn3)CN2C(=O)C2CCCCC2)cc1	.	0	.	.	.	.	.
COc1ccc(/C=N/NC(=O)c2ccccc2O)cc1Cn1cc([N+](=O)[O-])cn1	-1	0	3	5	.	.	.
CCn1c(C)cc2c(c1=O)C(c1ccncc1)C(C#N)=C(N)O2 (centres undefined)	-2	-1	-1	5	1	.	.
CC(=O)Nc1ccc2cc3ccc(NC(C)=O)cc3nc2c1	.	17*	15	37*	-36*	34*	44*
COC(=O)[C@]12C[C@H](CC(=O)NCCc3ccccc3OC)C(=O)N(Cc3ccco3)C1=C[C@H](C(C)(C)C)O[C@@H]2C	.	0	.	.	.	.	.
N=C(N)SCCN	.	0	.	.	.	.	.
COc1cccc2[nH]c3c(=O)n(CCN(C)C)cnc3c12	-2	49*	0	-3	3	15*	14*
COC(=O)c1cc2c(ccc3ccccc32)oc1=O	.	65*	.	84*	-3	67*	74*
O=C1c2ccccc2NC(c2ccccn2)N1c1ccc(Cl)cc1 (centres undefined)	4	12	0	-1	-1	.	.
COCCNC(=O)CSc1nc(-c2ccc(OC)c(OC)c2)cc(C(F)(F)F)n1	-2	4	2	0	0	.	.
O=C(CC(SCc1ccco1)c1ccc(O)cc1)c1cccs1 (centres undefined)	-13	25*	-1	0	1	16*	14*
CCN(C(=O)COC(=O)c1[nH]c(=O)[nH]c(=O)c1N)c1ccccc1	2	13*	-1	-1	1	24*	28*
CN1CCCC1CCNc1ccc2c(=O)c3ccccc3oc2c1 (centres undefined)	.	76*	.	49*	2	72*	80*
COC(=O)C1=C(C)N(CC(C)C)C(=S)NC1c1ccc(-c2ccccc2)cc1 (centres undefined)	.	0	.	.	.	.	.
CCCCN(CC)C(=O)c1cc2c(=O)n3cccc(C)c3nc2s1	.	4	.	-2	-3	.	.
CC(NC(=O)C1CCN(CCOc2ccc(Cl)cc2)CC1)c1cccc2ccccc12 (centres undefined)	.	1	.	.	.	.	.
CN(C)S(=O)(=O)c1ccc(-c2cn3ccccc3n2)cc1	2	30*	3	?	0	22*	31*
CN1C(=O)C(O)(CC(=O)c2cccnc2)c2ccccc21 (centres undefined)	-5	0	-2	1	0	.	.
